Test results from ChEMBL document CHEMBL4411287, “Discovery and optimization of a series of 3-substituted indazole derivatives as multi-target kinase inhibitors for the treatment of lung squamous cell carcinoma” (Eur J Med Chem, 2019).
Substitutions are numbered along the chain they refer to. ≈ marks a conversion by molar mass, not a printed value. Calls of active or inactive are those of the source. The calls are words filed in the database; no cut-off is given here.

Key:
KG-1 = assay: Antiproliferative activity against FGFR1 fused human KG1 cells after 72 hrs by CCK8 assay; format: functional, cell-based; conditions: KG-1, 72 h
Procedure, shortened: (§1)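 Cells seeded at low density in growth medium and compounds added the next day. Incubated 72 h, then proliferation read by sulforhodamine B, MTT or CCK-8. IC50 obtained by four-parameter concentration-response curve fitting.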

SNU-16 = assay: Antiproliferative activity against FGFR2 amplified human SNU16 cells after 72 hrs by CCK8 assay; format: functional, cell-based; conditions: SNU-16, 72 h; procedure, shortened: as §1
NCI-H716 = assay: Antiproliferative activity against FGFR2 amplified human NCI-H716 cells after 72 hrs by CCK8 assay; format: functional, cell-based; conditions: NCI-H716, 72 h; procedure, shortened: as §1
[1] = Antiproliferative activity against human UM-UC-14 cells harboring FGFR3 mutation after 72 hrs by CCK8 assay; format: functional, cell-based; conditions: UMUC14, 72 h; procedure, shortened: as §1
NCI-H2286 [2] = assay: Antiproliferative activity against human NCI-H2286 cells harboring DDR2 mutation after 72 hrs by CCK8 assay; format: functional, cell-based; conditions: NCI-H2286, 72 h; procedure, shortened: as §1
NCI-H2286 [3] = assay: Antitumor activity against human NCI-H2286 cells xenografted in SCID mouse assessed as tumor growth inhibition at 50 mg/kg, po qd for 10 consecutive days relative to control; format: functional; conditions: read-out: TGI
Procedure, shortened: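 NCI-H2286 xenograft established by s.c. fragment implantation. At 100-150 mm³ mice were randomized (vehicle n=10, treated n=5) and given compound orally once daily for 10 days. Tumour volume = length×width²/2, measured twice weekly. TGI taken on the final day from change in volume relative to vehicle, with Student's t-test.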

[4] = test system: T1, Discoidin domain-containing receptor 2 (Homo sapiens), Q16832 [I638F]; conditions: NCI-H2286, 100 nM
T1 sequence (whole entry): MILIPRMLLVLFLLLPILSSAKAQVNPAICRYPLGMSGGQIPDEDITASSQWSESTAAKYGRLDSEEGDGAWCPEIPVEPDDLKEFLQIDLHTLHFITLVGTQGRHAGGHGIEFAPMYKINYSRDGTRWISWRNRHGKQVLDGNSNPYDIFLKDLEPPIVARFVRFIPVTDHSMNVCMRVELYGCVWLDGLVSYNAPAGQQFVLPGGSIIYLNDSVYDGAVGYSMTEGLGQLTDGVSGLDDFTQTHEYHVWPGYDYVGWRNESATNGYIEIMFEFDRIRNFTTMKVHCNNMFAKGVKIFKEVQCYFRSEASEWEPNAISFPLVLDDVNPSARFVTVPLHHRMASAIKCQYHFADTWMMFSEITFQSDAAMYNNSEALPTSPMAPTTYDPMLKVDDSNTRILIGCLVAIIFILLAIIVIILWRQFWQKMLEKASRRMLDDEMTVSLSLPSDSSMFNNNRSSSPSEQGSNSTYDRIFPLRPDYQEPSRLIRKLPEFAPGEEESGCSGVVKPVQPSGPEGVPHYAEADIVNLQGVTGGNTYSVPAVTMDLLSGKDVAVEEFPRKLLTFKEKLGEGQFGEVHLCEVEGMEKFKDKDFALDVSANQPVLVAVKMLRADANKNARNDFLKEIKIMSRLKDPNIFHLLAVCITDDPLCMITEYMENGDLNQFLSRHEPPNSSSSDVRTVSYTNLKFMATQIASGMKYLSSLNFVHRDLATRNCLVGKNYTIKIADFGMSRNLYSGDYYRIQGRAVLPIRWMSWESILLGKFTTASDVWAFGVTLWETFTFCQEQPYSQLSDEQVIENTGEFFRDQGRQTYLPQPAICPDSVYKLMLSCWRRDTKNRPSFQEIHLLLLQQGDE

[5] = target: T2, Discoidin domain-containing receptor 2 (Homo sapiens) (UniProt Q16832); assay: Inhibition of DDR2 (unknown origin) at 20 uM using poly (Glu, Tyr) 4:1 substrate after 60 mins by ELISA relative to control
T2 sequence (whole entry): T1 sequence (whole entry) with F638I
Procedure, shortened: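 ELISA with purified recombinant DDR2 on poly(Glu,Tyr) 4:1 precoated at 20 µg/mL. 10 µM ATP in HEPES pH 7.4 buffer with MgCl2, MnCl2, Na3VO4 and DTT, 1% DMSO; 60 min at 37 °C. Phosphotyrosine detected by PY99 and HRP anti-mouse IgG with o-phenylenediamine at A490. Inhibition = 1−A490/A490control; two separate experiments.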

[6] = Half life in ICR(CD-1) mouse at 10 mg/kg, po administered via gavage by triple quadrupole mass spectrometric analysis; format: ADME, organism-based; conditions: in vivo
Procedure, shortened: (§2)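 Oral gavage at 1 mg/mL in 1% Tween80/water to male ICR mice (18-22 g, n=3). Plasma sampled at 0.25, 0.5, 1, 2, 4, 8 and 24 h, protein precipitated with methanol:acetonitrile (1:1) containing internal standard, and quantified by UPLC-triple quadrupole MS. AUC and MRT were taken from per-animal time-concentration curves. Cmax is the maximum plasma level and Tmax the time to reach it.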

[7] = Tmax in ICR(CD-1) mouse at 10 mg/kg, po administered via gavage by triple quadrupole mass spectrometric analysis; format: ADME, organism-based; conditions: in vivo
Procedure, shortened: (§3)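 Dosed by gavage at 1 mg/mL in 1% Tween80/water to male ICR mice, 18-22 g, n=3. Blood taken at 0.25, 0.5, 1, 2, 4, 8 and 24 h. Plasma precipitated with methanol:acetonitrile (1:1) containing internal standard, then UPLC-MS/MS on a C18 column with an ammonium acetate/formic acid–acetonitrile gradient. Tmax read directly from the data; MRT calculated per animal from concentration–time curves.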

[8] = Cmax in ICR(CD-1) mouse at 10 mg/kg, po administered via gavage by triple quadrupole mass spectrometric analysis; format: ADME, organism-based; parameters: dose 10 mg/kg, route oral; conditions: in vivo; procedure, shortened: as §2
[9] = AUC (0 to t) in ICR(CD-1) mouse at 10 mg/kg, po administered via gavage by triple quadrupole mass spectrometric analysis; format: ADME, organism-based; conditions: in vivo; procedure, shortened: as §2
[10] = AUC (0 to infinity) in ICR(CD-1) mouse at 10 mg/kg, po administered via gavage by triple quadrupole mass spectrometric analysis; format: ADME, organism-based; parameters: dose 10 mg/kg, route oral, time infinity; conditions: in vivo; procedure, shortened: as §2
[11] = MRT in ICR(CD-1) mouse at 10 mg/kg, po administered via gavage by triple quadrupole mass spectrometric analysis; format: ADME, organism-based; conditions: in vivo; procedure, shortened: as §3
[12] = Solubility of compound; format: physicochemical
[13] = Permeability in human Caco2 cells at 5 uM after 120 mins by LC-MS/MS analysis relative to control; format: ADME, cell-based; conditions: Caco-2, read-out: Fabs
Procedure, shortened: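 Caco-2 (C2BBe1) monolayers grown confluent on collagen-coated transwell membranes. Buffer is HBSS with 10 mM HEPES at pH 7.4 and pH 6.8. Compound 5 µM added to the apical or basolateral side; duplicate samples taken at 120 min and analysed by LC-MS/MS. Results given as Papp A→B and B→A and efflux ratio B→A/A→B.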

[14] = Efflux ratio of permeability in human Caco2 cells at 5 uM after 120 mins by LC-MS/MS analysis; format: ADME, cell-based; conditions: Caco-2
Procedure, shortened: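 Caco-2 (C2BBe1) monolayers grown to confluence on collagen-coated transwell polycarbonate membranes. Compound at 5 μM added apically or basolaterally in HBSS with 10 mM HEPES at pH 7.4 and 6.8. Duplicate samples taken at 120 min and analysed by LC-MS/MS. Efflux ratio = Papp(B→A)/Papp(A→B).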

**Q.** Which results are given for `COc1cc(CCc2cc(NC(=O)c3ccc(N4C[C@@H](C)N[C@@H](C)C4)cc3)n[nH]2)cc(OC)c1` [FEXAGRATINIB]?
**A.** IC50 (KG-1): 5.8 nM; IC50 (SNU-16): 19.6 nM; IC50 (NCI-H716): 5.9 nM; IC50 [1]: 4.5 nM

**Q.** What does the source list for `Cc1nc(Nc2ncc(C(=O)Nc3c(C)cccc3Cl)s2)cc(N2CCN(CCO)CC2)n1` [DASATINIB]?
**A.** IC50 (NCI-H2286 [2]): 33.3 nM; inhibition in vivo at 50 mg/kg (NCI-H2286 [3]): 50.9%; inhibition [4]: Active

**Q.** With `Cn1cccc(C(=O)Nc2cccc(-c3ccc4[nH]ncc4c3)c2)c1=O` as the molecule, how does the inhibition [5] read?
**A.** The inhibition was 76%.

**Q.** What does the source list for `Cc1ccc(C(=O)Nc2cc(CN3CCN(C)CC3)cc(C(F)(F)F)c2)cc1-c1ccc2c(-c3cnn(C4CC4)c3)n[nH]c2c1`?
**A.** half-life [6]: 1.4 h; Tmax [7]: 1.67 h; Cmax [8]: 111 ng/mL; AUC(0-t) [9]: 66.2 ng·h/mL; AUC(0-inf) [10]: 610 ng·h/mL; MRT [11]: 3.2 h; solubility [12]: 10 µM (≈ 6.14 µg/mL); Fa at 2 h, 5 µM [13]: 12%; efflux ratio at 2 h, 5 µM [14]: 42.7
